Furin inhibitor: human furin inhibition. P09958. purified furin, fluorogenic substrate cleavage. inhibition, % at 20 µM or 30 µM. 0.061% of 220,000 active; in the data active = inhibition above about 25%
Target sequence (P09958 108-714 limits assumed): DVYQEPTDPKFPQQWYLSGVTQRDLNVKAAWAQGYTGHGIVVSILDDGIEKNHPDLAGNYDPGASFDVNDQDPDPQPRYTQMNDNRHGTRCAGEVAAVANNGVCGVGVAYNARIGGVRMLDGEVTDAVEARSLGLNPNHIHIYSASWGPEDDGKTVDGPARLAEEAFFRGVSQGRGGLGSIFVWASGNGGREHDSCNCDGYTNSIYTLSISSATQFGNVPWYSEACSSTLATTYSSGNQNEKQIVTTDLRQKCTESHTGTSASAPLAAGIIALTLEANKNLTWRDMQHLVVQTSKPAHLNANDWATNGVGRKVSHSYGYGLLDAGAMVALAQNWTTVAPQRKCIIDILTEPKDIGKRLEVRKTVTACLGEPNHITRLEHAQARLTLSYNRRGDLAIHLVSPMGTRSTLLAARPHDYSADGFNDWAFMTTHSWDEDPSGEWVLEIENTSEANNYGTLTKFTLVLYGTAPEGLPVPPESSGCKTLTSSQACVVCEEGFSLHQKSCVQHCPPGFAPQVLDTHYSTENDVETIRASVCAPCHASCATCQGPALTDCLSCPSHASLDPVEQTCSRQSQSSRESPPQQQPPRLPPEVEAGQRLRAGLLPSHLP
HSV replic up: HSV replication enhancement; HSV replication augmentation in cells, fold increase; maximum fold increase; 0.005% of 220,000 active; in the data active = maximum fold increase above about 1.5; inconclusive = no clear call, values can overlap the other calls; tested in PC3 cells
INS promoter inh: TRM-6 insulin promoter activity inhibition | 0.9% of 130,000 active | AID 1273 | TRM-6 cells, insulin promoter-eGFP reporter, imaging; reporter expression induced with tamoxifen | inhibition, % at 2 µM;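 active = inhibition above the mean plus 3 SD, with well images judged a real hit on visual review, cut at about 60% in these data, passing the limit was not always enough; inconclusive = inhibition over the cutoff but images rejected on review; inactive = inhibition not above the cutoff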
Dynein transport: blocks dynein driven cargo transport along microtubules. z-score, hits read low. 0.47% of 220,000 active. 3617.4 mouse cells, GR-EGFP nuclear translocation imaging; test concentration mostly 20 µM; stimulated with dexamethasone, 1 µM; active compounds read low. AID 1381;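 active = plate z-score of nuclear minus cytoplasmic receptor signal below a set negative limit, without overly bright fluorescence or cell loss, cut at about -3.5 in these data, passing the limit was not always enough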;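 also: z-score of nuclear minus cytoplasmic ring GR-EGFP intensity difference per well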
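Also added – dexamethasone, 1.0 µM final · Buffer or medium – tet-free, stripped-serum medium · Schedule – induction 48 h, compound 1 h, agonist 30 min · Detection – formaldehyde fixation, Hoechst nuclear stain, 10x automated fluorescence imaging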
Insulin prom up: MIN6 insulin promoter up-regulation | z-score at 5 µM | 0.3% of 190,000 active | MIN6 insulin promoter-GFP reporter, high-content imaging; active compounds read high;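 active = z-score above 3 at 5 µM with at least 500 cells counted in the well; inconclusive = wells under 500 cells, flagged as cytotoxic or low count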
Autophagy mod: autophagy modulation, high-content screen; calls only at 10 µM (by protocol); AID 463193; MEF GFP-LC3 puncta imaging; test concentration mostly 10 µM; 0.98% of 190,000 active;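 active = percentage of spot-positive cells more than 3 SD above its plate mean, without a fluorescence outlier flag or 80% toxicity; inconclusive = no clear call, values can overlap the other calls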;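 also: spot-positive cell cutoff set from DMSO-treated cells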
* marks the source's active call; other numbers are inactive results; i = inactive; ? = inconclusive; . = no result given; + = active, no number. Compounds with a hit are over-represented: about 2% of the library has one in this group of screens.

SMILES	Furin inhibitor	HSV replic up	INS promoter inh	Dynein transport	Insulin prom up	Autophagy mod
O=C(Nc1ccccc1F)c1ccc(OCc2ccccc2)cc1	-4	.	-25	1.8	-0.02	+
O=C(CSc1nc2ccccc2c(=O)n1CCCN1CCOCC1)Nc1ccc2c(c1)OCO2	-28	i	.	-0.31	.	i
O=C1CSC(c2ccc(Cl)cc2)N1Nc1nc(N2CCOCC2)nc(N2CCOCC2)n1 (stereo not given)	-20	i	.	-0.15	-1.9	i
NC(=O)c1ccccc1N/C=C/C(=O)c1cccs1	-22	i	.	.	0.09	i
COc1ccc2c(c1)-c1nc(/N=C/c3ccc(O)cc3)sc1CC2	-8	.	77*	0.97	.	i
CN(C)CCCNC(=S)Nc1ccc(-c2ccccc2)cc1	-9	i	.	-0.24	-0.21	.
CCOCC(=O)Nc1ccc(OCc2ccccc2)cc1	-16	i	.	-0.87	0.27	+
Cc1cccc(CN2CCN(Cc3cccc(-n4cccn4)c3)CC2CCO)n1 (stereo not given)	-18	i	.	-0.5	.	+
Cc1ccc(C)c2[nH]c(=O)c(CN(Cc3ccco3)C(=S)NCC3CCCO3)cc12 (stereo not given)	-23	i	-47	-1.5	-0.59	i
Cc1cccc2sc(NNC(=O)c3ccc4c(c3)OCCO4)nc12	-6	.	0	-0.043	3.4*	i
CC(=O)OCC1(C)CN(c2ccccc2)NC1=O (stereo not given)	-26	i	.	0.028	0.25	i
CCOC(=O)NNC(=O)NCCCCCCNC(=O)NNC(=O)OCC	-15	i	.	0.66	0.22	.
N/C(=N\c1nc(CSc2ccc(Cl)cc2)cc(=O)[nH]1)Nc1cccc2ccccc12	-15	.	10	-0.45	.	+
CCCCNc1cc(C)nc(NCc2ccccc2)n1	-30	i	.	-0.56	?	+
COc1ccccc1N(C)S(=O)(=O)c1ccc(C(=O)OCC(=O)N2CCCCCC2)cc1	-14	i	.	-0.69	2	i
COc1ccccc1N=C(C)C1=C(O)CC(c2ccccc2)CC1=O (stereo not given)	-1	i	-163	2.6	-0.63	+
CCOC(=O)C1(CC/C(C)=N\NC(N)=O)CC(C)(C)OC1=O (stereo not given)	-19	i	.	-0.89	.	+
CCSc1nc2ccccc2n1C(=O)c1ccc(S(=O)(=O)N2CCCCC2)cc1	0	i	82*	0.092	.	i
COc1ccc(NC(=O)N2CCCCC2)cc1	-17	i	80*	0.78	-0.18	i
NC(=O)C1(c2ccccc2)CCOCC1	-25	i	15	-0.44	1.2	+
Cc1ccc(-n2sc3ccccc3c2=O)cc1S(=O)(=O)N1CCCCC1	7	i	75*	-0.85	-0.44	i
COc1ccc2oc(C(=O)c3ccccc3)c(NC(=O)CN3CCN(C)CC3)c2c1	-12	.	.	1.5	-2.2	+
CC(=O)c1c(C)[nH]c(C(=O)CN2C(=O)NC(C)(c3ccc(C)cc3)C2=O)c1C (stereo not given)	-16	i	0	-0.37	-0.83	+
CC(=O)N1CCN(C(=O)CCC(=O)O)CC1	-20	i	.	-0.18	-0.04	.
Cc1cc(NC(=O)CSc2nnc(C3CC3)n2N)c([N+](=O)[O-])cc1C	-9	i	14	-0.44	0.32	i
SMILES	Furin inhibitor	HSV replic up	INS promoter inh	Dynein transport	Insulin prom up	Autophagy mod
Cc1cccc(N2CCN(C(=O)Cn3cccc3)CC2)c1C	-20	i	.	-0.55	0.06	i
Cc1cc(NC(=O)COc2cccc(Oc3ccccc3)c2)no1	-24	i	4	-1.2	0.34	+
O=C(O)c1ccccc1C(=O)NC1Cc2ccccc2C1	-8	i	.	0.22	1.3	.
CN(C)/C=N/C(=S)Nc1ccc(Cl)cc1Cl	-15	i	14	-0.64	-0.4	i
CC1CC(C)CN(CC(C)(C)NS(=O)(=O)c2ccc(Cl)cc2)C1 (stereo not given)	0	i	3	2.6	-0.53	i
CN(C)C1=NC(=O)/C(=C\c2ccccc2)S1	-2	i	41	-0.35	-0.23	+
CCOc1ccccc1NC(=O)C1CCN(C(=O)c2cccs2)CC1	-3	i	.	-1.2	0.02	+
CCCc1n[nH]c2c1C(=O)C(C(=O)OC)C(C)(C)C2 (stereo not given)	-15	i	30	-0.27	3.6*	i
CC(=O)C1=C(C)Nc2ncnn2C1c1cccc(OCc2ccccc2)c1 (stereo not given)	-10	i	.	1.6	-1.1	.
NC(=S)Nc1ncc(CCN2CCOCC2)c(-c2ccc(F)cc2)n1	-32	i	.	1.4	1.3	i
O=c1[nH]c(-c2ccccn2)cc2ccccc12	-64	i	67*	-1.2	0.38	i
O=C(CC12CC3CC(CC(Br)(C3)C1)C2)OCCN1CCCCC1	-17	i	-38	0.64	0.1	+
CCCCCn1nc(C)c(/C=N\NC(=O)c2cc(C)oc2C)c1C	-6	i	85*	-0.43	-0.16	i
COc1ccc(N2CCN(C(=O)Cc3ccc(Br)cc3)CC2)cc1	-13	i	.	0.35	0.7	.
COc1ccc(NC(=O)CN2CCC(C(N)=O)(N3CCCCC3)CC2)c(OC)c1	-20	i	.	-0.044	0.37	i
COc1ccc(-c2nnc(SCc3c(C)noc3C)o2)cc1	-19	i	-35	1.3	0.06	i
COc1ccc(CCNC(N)=S)cc1OC	-21	i	-44	-0.65	0.29	i
O=C(Nc1ccc(O)c(C(=O)O)c1)Oc1ccccc1	-28	i	.	-0.29	-0.02	.
COc1cc(C(=O)OCCCN=C2NS(=O)(=O)c3ccccc32)cc(OC)c1OC	-29	i	-33	0.95	-0.14	i
O=c1c(-n2cncn2)c[nH]n1-c1cccc(Cl)n1	-12	i	92*	2.2	0.08	i
CCCC[N+](CC#Cc1ccccc1)(CCCC)CCCS(=O)(=O)[O-]	-18	i	19	-0.32	0.43	i
O=C(N/N=C/C=C/c1ccco1)c1cccnc1	12	i	100*	-0.87	-0.71	i
O=c1c2c3c(sc2nc2n1N=C(c1cccs1)CS2)CCCC3	-19	i	.	0.57	-0.32	i
COc1ccc(-n2nc([N+](=O)[O-])c(=NCCC3=CCCCC3)n2O)cc1	-14	i	.	1.7	-1.1	i
Cc1cccc(-n2c(=O)[nH]c3c(C(N)=O)nc(CC(C)C)nc32)c1	-7	i	82*	-0.039	0.61	i
CC(C)CC(=O)N=C1SC2CS(=O)(=O)CC2N1Cc1ccccc1Cl (stereo not given)	-19	i	.	0.56	0.48	.
O=c1oc(-c2cccs2)nc2sc3c(c12)CCC3	-13	i	-15	-0.23	-0.55	i
